# UBC9 SUMO inh = inhibitors of human SUMOylation (UBC9) | HTRF SUMOylation assay, SAE1/SAE2 + UBC9, in vitro | inhibition, % at 35 µM | actives 0.36% (n = 290,000); in the data active = inhibition above about 50%, passing the limit was not always enough
# Target sequence (P63279 whole entry, looked up): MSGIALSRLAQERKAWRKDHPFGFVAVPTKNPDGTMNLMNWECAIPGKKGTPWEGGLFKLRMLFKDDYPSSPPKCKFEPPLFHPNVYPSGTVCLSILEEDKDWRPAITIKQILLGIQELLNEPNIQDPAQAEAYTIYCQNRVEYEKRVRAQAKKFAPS
# Rpn11 inh = inhibitors of human proteasome Rpn11; AID 588493; actives 0.59% (n = 360,000); human 26S proteasome, Ub4-pepOG fluorescence polarization; 20S core pre-blocked with epoxomicin; O00487; calls only at 20 µM;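 active = inhibition at 20 µM, scaled to each plate's controls, above about 33%, limit read from the data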
# SENP1 FRET inh = blocks the human SENP1 SUMO protease catalytic domain. AID 624204. actives 0.21% (n = 360,000). inhibition, % at 10 µM. recombinant SENP1 catalytic domain, CyPet-SUMO1-YPet FRET cleavage;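 active = inhibition at least 30% at 10 µM, raw YFP signal under a set limit, fluorescence ratio 0.5 to 1.5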;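 note: 0% = enzyme with DMSO and 100% = no enzyme wells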
#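 Test system: human SENP1 catalytic domain; medium: Tris pH 8 buffer plus EDTA, NaCl, BME, BSA, NP40, catalase; incubation: 50 min reaction at room temperature; technique: FRET, CFP and YFP emission; controls: no-enzyme low control and enzyme-plus-DMSO high control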
# TPT1 inhibitor = C. albicans TPT1 enzyme inhibition | recombinant caTPT1, FP RNA substrate dephosphorylation | inhibition, % at 5 µM | actives 0.81% (n = 300,000);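 active = inhibition above the mean of all tested compounds plus 3 SD, set per screening campaign, cut at about 24% in these data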;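 note: plate controls were DMSO alone for no effect and ferristatin control at 100 nM for full effect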
# CSN inh = inhibitors of human CSN-mediated cullin deneddylation | inhibition, % at 12.5 µM | AID 651999 | Q92905 | Purified CSN, SCF-Nedd8-OG deneddylation, fluorescence polarization | actives 0.38% (n = 360,000);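 active = pattern-corrected inhibition above about 35%, with an unprinted fluorescence ratio check between 0.5 and 1.5, limit read from the data, passing the limit was not always enough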;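 note: 0% = enzyme with substrate and 100% = substrate without enzyme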
# Target sequence (Q92905 whole entry, looked up, one chain of several): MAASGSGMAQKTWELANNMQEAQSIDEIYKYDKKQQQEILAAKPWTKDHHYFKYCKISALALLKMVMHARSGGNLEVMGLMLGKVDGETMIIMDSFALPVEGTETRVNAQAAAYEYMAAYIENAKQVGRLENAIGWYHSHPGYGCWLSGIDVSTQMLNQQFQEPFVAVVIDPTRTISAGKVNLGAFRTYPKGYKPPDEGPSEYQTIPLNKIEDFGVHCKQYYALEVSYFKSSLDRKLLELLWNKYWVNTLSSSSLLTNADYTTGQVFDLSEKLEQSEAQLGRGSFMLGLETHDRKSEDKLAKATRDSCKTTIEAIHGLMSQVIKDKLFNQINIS
#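 Assay system: purified human Csn5 enzyme expressed in HEK293T cells; measure: % inhibition; also added: SCFSkp2-Nedd8OG substrate at 10 nM final; technique: fluorescence polarization; times: reaction 90 min, room temperature; medium: Tris buffer pH 7.5, NaCl, DTT, Tween-20, trehalose, ovalbumin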
# HNF4A DNA FP = change in binding of human HNF4 alpha to DNA; P41235; HNF4a-FITC DNA binding, fluorescence polarization, 1 h; activity change, % at 10 µM; actives 0.3% (n = 360,000); in the data active = activity change above about 30%, passing the limit was not always enough
# caTPT1 confirm = TPT1 (C. albicans) inhibition, confirmation; AID 2149; inhibition, % at 5 µM; shares compounds with TPT1 inhibitor; recombinant caTPT1, fluorescence polarization, RNase T1 coupled; actives 74% (n = 2,400);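 active = inhibition above the primary screen limit, the mean inhibition of all tested compounds plus 3 SD, cut at about 25% in these data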
# RNase T1 inh = RNase T1 inhibition in TPT1 counter-screen. shares compounds with TPT1 inhibitor. RNase T1 cleavage, fluorescence polarization, 1536-well. inhibition, % at 5 µM. actives 83% (n = 2,400). AID 2153;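 active = inhibition above the solvent-only control well mean plus 3 SD, limit set per screening run, cut at about 23% in these data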;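 note: plate controls were DMSO wells with enzyme for no effect and wells without RNase T1 for full effect; inhibitors block cleavage so intact labeled substrate keeps polarization high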
# Target sequence (P00651 whole entry, looked up): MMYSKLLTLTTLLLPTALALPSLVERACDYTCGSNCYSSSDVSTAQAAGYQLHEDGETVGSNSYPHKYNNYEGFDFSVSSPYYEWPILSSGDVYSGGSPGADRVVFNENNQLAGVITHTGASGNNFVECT
# The depositor's hits bear a star; i = inactive; . = not tested or not shown; + = active, no number. A selection: hits, their analogues and other compounds. The true share with any hit is near 1.8%.
SMILES,UBC9 SUMO inh,Rpn11 inh,SENP1 FRET inh,TPT1 inhibitor,CSN inh,HNF4A DNA FP,caTPT1 confirm,RNase T1 inh
COc1cc(/C=C2\SC(=N)N(c3ccc(F)cc3)C2=O)ccc1O,-54,i,49,21,8,14,.,.
Cc1sccc1C1C(C#N)=C(N)SC(N)=C1C#N,4,.,.,100*,.,.,70*,84*
C/C(=N\Nc1ccc([N+](=O)[O-])cc1)c1ccc(O)cc1,12,.,-24,94*,14,51*,91*,100*
CCc1cc(C(N)=S)ccn1,12,i,3,-3,-3,-2,.,.
C[C@@H]1CN([C@H](C)CO)C(=O)CCCn2nncc2CO[C@H]1CN(C)Cc1ccc(C(=O)O)cc1,.,i,0,.,2,0,.,.
COc1ccccc1NC(=O)c1c(C)oc2c1CCCC2,28,i,-2,-3,2,-2,.,.
Cc1nc(NC(=O)c2ccccc2)sc1-c1csc(NCc2ccccc2)n1,30,i,-20,4,32,3,.,.
CSc1nc(-c2ccc(N(C)C)cc2)c(C#N)c(=O)n1C,3,i,-40,31*,4,5,41*,52*
COCCn1c(=S)[nH]c2cc(C(=O)N3CCc4ccccc4C3)ccc2c1=O,7,i,0,-1,1,-4,.,.
COc1cc(N2CCCC2)c(OC)cc1/C=C(/C#N)c1ccc(F)cc1,3,.,8,143*,23,82,132*,134*
OC(c1ccccc1)c1nc(/C=C/c2ccccc2)cs1 (stereo not given),.,i,0,.,-3,2,.,.
COc1cccc(N=C2NC(=O)/C(=C/c3cc([N+](=O)[O-])ccc3O)S2)c1,17,.,55,51*,113,76*,64*,70*
COC(=O)c1ccc(NC(=S)N2CCCC2)cc1,6,i,1,2,-6,-5,.,.
c1ccc(N2CCCCC2)c(Nc2nc3ccccc3n3cnnc23)c1,20,i,-22,0,4,-4,.,.
CN(CC(=O)Nc1ccc(Cl)c(S(=O)(=O)N(C)C)c1)Cc1ccccc1,-2,i,1,0,0,1,.,.
CCOc1ccc(/C=C2\SC(=S)N(NS(=O)(=O)c3ccccc3)C2=O)cc1OC,14,i,-1,2,-1,-4,.,.
CCOc1ccc(C2C(C#N)=C(N)SC(N)=C2C#N)c(OCC)c1,-3,.,-16,150*,129,137,22,32*
C[C@H](NC(=O)C1CCN(S(=O)(=O)c2ccccc2)CC1)C(=O)NCc1ccco1,1,i,6,0,1,3,.,.
c1ccc(CN=C2NN=C(c3ccccc3)CS2)cc1,6,i,7,5,3,-1,.,.
O=C(CC(c1ccccc1)c1ccccc1)Nc1nn[nH]n1,17,i,1,2,0,-3,.,.
COc1ccccc1N1C(=O)C2C(C(=O)c3ccccc3)=NN(c3ccc(C)cc3)C2C1=O (stereo not given),30,i,-35,51*,6,-23,65*,73*
O=S(=O)(c1ccc(NC(=S)N/N=C/c2c3ccccc3cc3ccccc23)cc1)N1CCOCC1,8,i,-24,73*,3,28,99*,104*
CC1(C)OC2CCN3C(C(O)COS3(=O)=O)C2O1 (stereo not given),10,i,1,0,-1,-3,.,.
CN1CCc2c(sc3nc(SCC(N)=O)n(-c4ccccc4)c(=O)c23)C1,11,i,-64,45*,1,20,104*,109*
CC1SCC(NC(=O)c2ccc(Cl)cc2)CS1 (stereo not given),14,i,2,-3,118,3,.,.
SMILES,UBC9 SUMO inh,Rpn11 inh,SENP1 FRET inh,TPT1 inhibitor,CSN inh,HNF4A DNA FP,caTPT1 confirm,RNase T1 inh
Cc1ccc(N/C=C/C(=O)c2ccco2)c(O)c1,4,i,-36,29*,2,9,46*,55*
CC(=O)c1ccccc1NCC(=O)Nc1ccc(C)cc1,30,i,-47,+,-1,-3,18,29*
Cc1cc(SCC(=O)c2cc3ccccc3o2)nc2ccccc12,-14,.,-23,66*,7,9,7,7
O=C(NCc1ccc(Cl)cc1)N1CCOCC1,17,i,1,-3,-4,1,.,.
Cc1ccc(-n2c(O)c(/C=C3/C(c4ccccc4)=Nc4ccccc43)c(=O)[nH]c2=O)cc1,15,i,-2,6,-11,4,.,.
O=C(Nc1ccc(N2CCN(C(=O)c3cccs3)CC2)cc1)c1cccnc1,4,i,4,-3,-13,2,.,.
COc1ccc(C(=O)Nc2sc3c(c2C#N)CCN(C(C)=O)C3)cc1,7,i,-28,14,7,17,.,.
COc1ccc(N=Cc2cc3c(cc2O)OC(N)=C(C#N)C3c2ccccc2)cc1 (stereo not given),26,.,-23,55*,1,66*,78*,88*
Cc1ccc(Cn2cc(/C=N/Nc3ccc([N+](=O)[O-])cn3)c3ccccc32)cc1,17,i,-23,51*,25,54*,34*,44*
O=C1/C(=C/N(C(=O)c2ccco2)c2ccc(Br)cc2)Sc2ccccc21,15,+,-47,70*,21,14,71*,85*
CCCCNc1c(-c2ccc(-c3ccc(C(C)=O)cc3)c(OC)c2)nc2cnccn12,.,i,-28,26*,1,12,52*,63*
Cc1cccc(/C=C(\C(=O)C(=O)O)c2ccc3ccccc3n2)c1,3,i,-28,16,3,7,.,.
CCN(CC)c1ccc(/C=c2/sc3nnc(-c4ccccc4C)n3c2=O)cc1,-11,.,-30,109*,-40,24,165*,167*
CCN(CC)c1ccc2cc(C#N)c(=O)oc2c1,8,i,-24,46*,-12,22,44*,58*
CN(/C=C/C(=C/C=[N+](C)c1ccccc1)OCCCS(=O)(=O)[O-])c1ccccc1,32,.,-34,-1,34,112,.,.
CCCCCCN1C=C/C(=C\C=C(C#N)C#N)c2ccccc21,9,i,10,5,8,23,.,.
CCOc1ccc(N2C(=O)S/C(=C\c3ccc(O)c(OC)c3)C2=O)cc1,20,i,-16,66*,5,11,48*,58*
NC(=O)CC(NC(=O)Cc1ccc(Cl)cc1)c1ccc(NC2CCCCC2)c([N+](=O)[O-])c1 (stereo not given),7,i,0,1,97,4,.,.

# Compound activity (PubChem BioAssay)
